In brackets after ≈: the same amount, converted by molar mass.
How the values were obtained:
Pseudomonas aeruginosa [1] = experiment: Antibacterial activity against 10^4 CFU Pseudomonas aeruginosa 09-32 after 18 hrs by CLSI agar dilution method; type: functional; details: 09-32, 18 h
Enterococcus faecalis [2] = experiment: Antibacterial activity against 10^4 CFU Enterococcus faecalis 08-10 after 18 hrs by CLSI agar dilution method; type: functional; details: 08-10, 18 h
Enterococcus faecium [3] = experiment: Antibacterial activity against 10^4 CFU Enterococcus faecium 08-2 after 18 hrs by CLSI agar dilution method; type: functional; details: 08-2, 18 h
Klebsiella pneumoniae [4] = experiment: Antibacterial activity against 10^4 CFU Klebsiella pneumoniae 09-22 after 18 hrs by CLSI agar dilution method; type: functional; details: 09-22, 18 h
Escherichia coli [5] = experiment: Antibacterial activity against 10^4 CFU Escherichia coli 08-21 after 18 hrs by CLSI agar dilution method; type: functional; details: 08-21, 18 h
Staphylococcus aureus [6] = experiment: Antibacterial activity against 10^4 CFU Staphylococcus aureus ATCC 25923 after 18 hrs by CLSI agar dilution method; type: functional; details: ATCC 25923, 18 h
[7] = Cytotoxicity against MDCK cells after 48 hrs by CPE assay; type: cell-based, Canis lupus familiaris; details: dog
In short: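 MDCK cells kept in Minimum Essential Medium with Earle's salt plus 10% fetal bovine serum at 37 °C, 5% CO₂. […] Medium then replaced by assay medium with or without compound. After 48 h exposure, viability read by CPE assay. CC₅₀ calculated by Reed–Muench analysis.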

[8] = test system: Staphylococcus epidermidis; experiment: Antibacterial activity against 10^4 CFU methicillin-sensitive Staphylococcus epidermidis 09-6 after 18 hrs by CLSI agar dilution method; type: functional; details: 09-6, 18 h
Klebsiella pneumoniae [9] = experiment: Antibacterial activity against 10^4 CFU Klebsiella pneumoniae 09-23 after 18 hrs by CLSI agar dilution method; type: functional; details: 09-23, 18 h
Enterococcus faecium [10] = experiment: Antibacterial activity against 10^4 CFU Enterococcus faecium 06-7 after 18 hrs by CLSI agar dilution method; type: functional; details: 06-7, 18 h
Pseudomonas aeruginosa [11] = experiment: Antibacterial activity against 10^4 CFU Pseudomonas aeruginosa ATCC 27853 after 18 hrs by CLSI agar dilution method; type: functional; details: ATCC 27853, 18 h
Staphylococcus aureus [12] = experiment: Antibacterial activity against 10^4 CFU methicillin-resistant Staphylococcus aureus 08-1 after 18 hrs by CLSI agar dilution method; type: functional; details: 08-1, 18 h
Escherichia coli [13] = experiment: Antibacterial activity against 10^4 CFU Escherichia coli ATCC 25922 after 18 hrs by CLSI agar dilution method; type: functional; details: ATCC 25922, 18 h
Staphylococcus aureus [14] = experiment: Antibacterial activity against 10^4 CFU methicillin-sensitive Staphylococcus aureus 08-1 after 18 hrs by CLSI agar dilution method; type: functional; details: 08-1, 18 h
Streptococcus pneumoniae = experiment: Antibacterial activity against 10^4 CFU Streptococcus pneumoniae 08-4 after 18 hrs by CLSI agar dilution method; type: functional; details: 08-4, 18 h
Enterococcus faecalis [15] = experiment: Antibacterial activity against 10^4 CFU Enterococcus faecalis 08-12 after 18 hrs by CLSI agar dilution method; type: functional; details: 08-12, 18 h
[16] = test system: Staphylococcus epidermidis; experiment: Antibacterial activity against 10^4 CFU methicillin-resistant Staphylococcus epidermidis 09-2 after 18 hrs by CLSI agar dilution method; type: functional; details: 09-2, 18 h

**Q.** With COc1c(N2CCNC(C)C2)c(F)cc2c(=O)c(C(=O)O)cn(C3CC3)c12 (stereo not drawn) [GATIFLOXACIN] as the compound, how does the MIC (Pseudomonas aeruginosa [1]) read?
**A.** 16 µg/mL (≈ 42.6 µM)

**Q.** And the MIC (Enterococcus faecalis [2])?
**A.** 8 µg/mL (≈ 21.3 µM)

**Q.** What about the MIC (Enterococcus faecium [3]) of the same compound?
**A.** 2 µg/mL (≈ 5.33 µM)

**Q.** What about the MIC (Klebsiella pneumoniae [4]) of the same compound?
**A.** 0.25 µg/mL (≈ 0.666 µM)

**Q.** And the MIC (Escherichia coli [5])?
**A.** 8 µg/mL (≈ 21.3 µM)

**Q.** And the MIC (Staphylococcus aureus [6])?
**A.** 0.06 µg/mL (≈ 0.16 µM)

**Q.** And the CC50 at 48 h [7]?
**A.** 396 µM

**Q.** And the MIC [8]?
**A.** 0.25 µg/mL (≈ 0.666 µM)

**Q.** What about the MIC (Klebsiella pneumoniae [9]) of the same compound?
**A.** 2 µg/mL (≈ 5.33 µM)

**Q.** What about the MIC (Enterococcus faecium [10]) of the same compound?
**A.** 4 µg/mL (≈ 10.7 µM)

**Q.** And the MIC (Pseudomonas aeruginosa [11])?
**A.** 1 µg/mL (≈ 2.66 µM)

**Q.** And the MIC (Staphylococcus aureus [12])?
**A.** 0.25 µg/mL (≈ 0.666 µM)

**Q.** What about the MIC (Escherichia coli [13]) of the same compound?
**A.** 4 µg/mL (≈ 10.7 µM)

**Q.** What about the MIC (Staphylococcus aureus [14]) of the same compound?
**A.** 0.06 µg/mL (≈ 0.16 µM)

**Q.** And the MIC (Streptococcus pneumoniae)?
**A.** 0.25 µg/mL (≈ 0.666 µM)

**Q.** And the MIC (Enterococcus faecalis [15])?
**A.** 4 µg/mL (≈ 10.7 µM)

**Q.** What about the MIC [16] of the same compound?
**A.** 0.25 µg/mL (≈ 0.666 µM)

**Q.** For CCn1cc(C(=O)O)c(=O)c2cc(F)c(N3CCC(C)(N)/C(=N/OC)C3)c(F)c21 (stereo not drawn), which MIC (Pseudomonas aeruginosa [1]) is on record?
**A.** 4 µg/mL (≈ 9.79 µM)

**Q.** And the MIC (Enterococcus faecalis [2])?
**A.** 32 µg/mL (≈ 78.4 µM)

**Q.** And the MIC (Enterococcus faecium [3])?
**A.** > 128 µg/mL

**Q.** And the MIC (Klebsiella pneumoniae [4])?
**A.** 32 µg/mL (≈ 78.4 µM)

**Q.** And the MIC (Escherichia coli [5])?
**A.** > 128 µg/mL

**Q.** What about the MIC (Staphylococcus aureus [6]) of the same compound?
**A.** 0.5 µg/mL (≈ 1.22 µM)

**Q.** What about the CC50 at 48 h [7] of the same compound?
**A.** 433 µM

**Q.** What about the MIC [8] of the same compound?
**A.** 0.25 µg/mL (≈ 0.612 µM)

**Q.** And the MIC (Klebsiella pneumoniae [9])?
**A.** 64 µg/mL (≈ 157 µM)

**Q.** And the MIC (Enterococcus faecium [10])?
**A.** > 128 µg/mL

**Q.** What about the MIC (Pseudomonas aeruginosa [11]) of the same compound?
**A.** 4 µg/mL (≈ 9.79 µM)

**Q.** And the MIC (Staphylococcus aureus [12])?
**A.** 0.25 µg/mL (≈ 0.612 µM)

**Q.** What about the MIC (Escherichia coli [13]) of the same compound?
**A.** 128 µg/mL (≈ 313 µM)

**Q.** And the MIC (Staphylococcus aureus [14])?
**A.** 0.25 µg/mL (≈ 0.612 µM)

**Q.** What about the MIC (Streptococcus pneumoniae) of the same compound?
**A.** 0.25 µg/mL (≈ 0.612 µM)

**Q.** And the MIC (Enterococcus faecalis [15])?
**A.** 64 µg/mL (≈ 157 µM)

**Q.** What about the MIC [16] of the same compound?
**A.** 0.25 µg/mL (≈ 0.612 µM)

**Q.** For CCO/N=C1\CN(c2c(F)cc3c(=O)c(C(=O)O)cn(C4CC4)c3c2OC(F)F)CCC1(C)N (stereo not drawn), which MIC (Pseudomonas aeruginosa [1]) is on record?
**A.** 16 µg/mL (≈ 33.2 µM)

**Q.** And the MIC (Enterococcus faecalis [2])?
**A.** 8 µg/mL (≈ 16.6 µM)

**Q.** And the MIC (Enterococcus faecium [3])?
**A.** 128 µg/mL (≈ 265 µM)

**Q.** And the MIC (Klebsiella pneumoniae [4])?
**A.** 16 µg/mL (≈ 33.2 µM)

**Q.** What about the MIC (Escherichia coli [5]) of the same compound?
**A.** 128 µg/mL (≈ 265 µM)

**Q.** What about the MIC (Staphylococcus aureus [6]) of the same compound?
**A.** 0.125 µg/mL (≈ 0.259 µM)

**Q.** What about the CC50 at 48 h [7] of the same compound?
**A.** 518 µM

**Q.** And the MIC [8]?
**A.** 0.25 µg/mL (≈ 0.518 µM)

**Q.** What about the MIC (Klebsiella pneumoniae [9]) of the same compound?
**A.** 8 µg/mL (≈ 16.6 µM)

**Q.** And the MIC (Enterococcus faecium [10])?
**A.** 128 µg/mL (≈ 265 µM)

**Q.** And the MIC (Pseudomonas aeruginosa [11])?
**A.** 4 µg/mL (≈ 8.29 µM)

**Q.** What about the MIC (Staphylococcus aureus [12]) of the same compound?
**A.** 0.25 µg/mL (≈ 0.518 µM)

**Q.** And the MIC (Escherichia coli [13])?
**A.** 16 µg/mL (≈ 33.2 µM)

**Q.** And the MIC (Staphylococcus aureus [14])?
**A.** 0.25 µg/mL (≈ 0.518 µM)

**Q.** And the MIC (Streptococcus pneumoniae)?
**A.** 0.25 µg/mL (≈ 0.518 µM)

**Q.** What about the MIC (Enterococcus faecalis [15]) of the same compound?
**A.** 32 µg/mL (≈ 66.3 µM)

**Q.** And the MIC [16]?
**A.** 0.25 µg/mL (≈ 0.518 µM)

**Q.** What does the source list for CCO/N=C1\CN(c2nc3c(cc2F)c(=O)c(C(=O)O)cn3-c2ccc(F)cc2F)CCC1(C)N (stereo not drawn)?
**A.** MIC (Pseudomonas aeruginosa [1]): 0.5 µg/mL (≈ 1.02 µM); MIC (Enterococcus faecalis [2]): 8 µg/mL (≈ 16.3 µM); MIC (Enterococcus faecium [3]): 64 µg/mL (≈ 131 µM); MIC (Klebsiella pneumoniae [4]): 32 µg/mL (≈ 65.4 µM); MIC (Escherichia coli [5]): 32 µg/mL (≈ 65.4 µM); MIC (Staphylococcus aureus [6]): 0.25 µg/mL (≈ 0.511 µM); CC50 at 48 h [7]: 128 µM; MIC [8]: 0.25 µg/mL (≈ 0.511 µM); MIC (Klebsiella pneumoniae [9]): 32 µg/mL (≈ 65.4 µM); MIC (Enterococcus faecium [10]): > 128 µg/mL; MIC (Pseudomonas aeruginosa [11]): 4 µg/mL (≈ 8.17 µM); MIC (Staphylococcus aureus [12]): 2 µg/mL (≈ 4.09 µM); MIC (Escherichia coli [13]): 16 µg/mL (≈ 32.7 µM); MIC (Staphylococcus aureus [14]): 0.25 µg/mL (≈ 0.511 µM); MIC (Streptococcus pneumoniae): 0.25 µg/mL (≈ 0.511 µM); MIC (Enterococcus faecalis [15]): 32 µg/mL (≈ 65.4 µM); MIC [16]: 0.25 µg/mL (≈ 0.511 µM)
